# Measurements from different studies.
# Lines come from different studies, so protocols differ.
# Target: Insulin receptor (INSR, Homo sapiens, UniProt P06213)
Structure (SMILES),observed,method,tested at,remaining binding [%]
CCCOc1ccc([C@@H]2[C@@H](C(=O)O)[C@H](c3ccc4c(c3)OCO4)CN2CC(=O)Nc2c(CC)cccc2CC)cc1,cell-free assay,competition with immobilised ligand,1 µM,89
C[C@H]1CCN(c2nccc(-c3cnn4ncccc34)n2)C1,binding,,1 µM,69
C[C@@H](c1ccc(-n2cnc3c(N)ncnc32)cc1)N1CCc2nn(C)c(Cc3ccccc3)c2C1=O,binding,competition with immobilised ligand,0.1 µM,100
O=C(NCC1CCOCC1)c1n[nH]cc1NC(=O)c1c(F)cccc1F,binding,competition with immobilised ligand,1 µM,100
COc1ccnn2ncc(-c3ccnc(N(C)C)n3)c12,binding,,1 µM,96
O=C(NCCCN1CCOCC1)c1ccc(Nc2nccc(-c3cc4ccccc4s3)n2)cc1,binding,competition with immobilised ligand,1 µM,95
C[C@@H]1CN(c2ccc3ncc(-c4ccc5[nH]nc(C6CC6)c5c4)n3n2)C[C@H](C)O1,binding,competition with immobilised ligand,50 nM,100
CCC(=O)N[C@H]1CC[C@@H](C(=O)N(C)c2ccc(-c3nc4ccccc4o3)cc2)C1,cell-free assay,competition with immobilised ligand,1 µM,91
O=C(c1ccc(Nc2ncc(Cl)c(-c3cc4ccccc4s3)n2)cc1)N1CCC(N2CCCC2)CC1,binding,competition with immobilised ligand,1 µM,6.1
CC(=O)C1=C(C)N(c2cccc(C(F)(F)F)c2)C(=O)N[C@@H]1c1ccc(C#N)nc1,cell-free assay,competition with immobilised ligand,1 µM,89.3
CN(C)c1nccc(-c2cnc3ncccn23)n1,binding,,1 µM,70
CS(=O)(=O)NCC[C@H](NC(=O)c1cncc2c1cnn2-c1ccc(F)cc1)c1ccnc(S(C)(=O)=O)c1,cell-free assay,competition with immobilised ligand,1 µM,92
COc1cnc(Nc2cccc(S(N)(=O)=O)c2)nc1N1CCN(c2ccccc2)C(=O)C1,binding,competition with immobilised ligand,1 µM,96
Cc1cnn2ncc(-c3ccnc(N(C)C)n3)c2c1,binding,,1 µM,68
Cc1cnc(Nc2ccc(C(=O)N3CCC(N4CCCC4)CC3)cc2)nc1-c1cc2ccccc2s1,binding,competition with immobilised ligand,1 µM,7.8
N[C@@H]1CCN(c2nccc(-c3cnn4ncccc34)n2)C1,binding,,1 µM,100
Cn1nc(C(F)(F)F)cc1-c1cnc(N2CCc3cc(S(=O)(=O)Nc4c(F)cc(Cl)cc4F)cc(N4CCCC4=O)c32)nc1,cell-free assay,competition with immobilised ligand,1 µM,89
CNC(=O)[C@@H]1CC[C@@H](n2c(-c3ccc4cnccc4c3)nc3ccc(C(=O)NCc4cccc(C(N)=O)c4)cc32)C1,binding,competition with immobilised ligand,1 µM,92
c1cnn2ncc(-c3ccnc(N4CCC45COC5)n3)c2c1,binding,,1 µM,73
CCS(=O)(=O)c1cc2cc(C[C@](O)(CC(C)(C)c3ccc(F)cc3C(N)=O)C(F)(F)F)[nH]c2cn1,cell-free assay,competition with immobilised ligand,1 µM,94
CN(C)c1nccc(-c2cnn3ncccc23)n1,binding,,1 µM,79
Cc1cc(-n2nc(Cc3cc(F)cc(C(F)(F)F)c3)nc2C)ccc1C(N)=O,cell-free assay,competition with immobilised ligand,1 µM,99
Nc1ncc2c(n1)-c1c([nH]c3ccc(C#CC4CC4)cc13)CCCC2,binding,competition with immobilised ligand,1 µM,80
CC(=O)N1CCC(c2ccc(C(=O)NC3=NCCN3)cc2C(F)(F)F)CC1,cell-free assay,competition with immobilised ligand,1 µM,100
COc1ncc2cc3ccccc3nc2c1C#N,cell-free assay,competition with immobilised ligand,5 µM,100
